“And” between values parts separate entries of the source, which are not always exact repeats. Equal entries are not always repeated.
System: Fibroblast
Test: Multiplex assay against human fibroblast
Format: toxicity, cell-based
Method in brief: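 Imaging took place on a CQ1 microscope at 37°C and 5% CO2 once compound had been added to live cells stained at seeding with Hoechst33342, BioTracker Green Microtubule Cytoskeleton Dye, MitoTracker Red and Annexin V Alexa Fluor 680. CellPathfinder machine-learning gating classed cells as Hoechst high-intensity objects or normal cells, classed normal cells as having healthy, pyknosed or fragmented nuclei, and classed pyknosed cells as mitotic or apoptotic. Tubulin, mitochondrial-mass and membrane-permeability phenotypes are per cents of the healthy-nucleus cells.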

[1] = 12 h, 1 µM, compound concentration 1 uM
[2] = 12 h, 10 µM, compound concentration 10 uM
[3] = 24 h, 1 µM, compound concentration 1 uM
[4] = 24 h, 10 µM, compound concentration 10 uM
[5] = 48 h, 1 µM, compound concentration 1 uM
[6] = 48 h, 10 µM, compound concentration 10 uM

## CCn1c(-c2nonc2N)nc2c(C#CC(C)(C)O)ncc(OCC3CCCNC3)c21 (stereo unspecified)
[1]
  Population Apoptotic (%): 9.09% and 27.03%
  Population Fragmented Nuclei (%): 15.15% and 9.22%
  Population Healthy Nuclei (%): 64.85% and 77.66%
  Population Hoechst High Intensity Objects (%): 0%
  Population Membrane Permeable-Phenotype (%): 4.67% and 1.83%
  Population Mitochondria Different-Phenotype (%): 8.41% and 8.68%
  Population Mitotic Cells (%): 90.91% and 72.97%
  Population Normal (%): 100%
  Population Pyknosed Nuclei (%): 20% and 13.12%
  Population Tubulin-Different-Phenotype (%): 9.35% and 19.63%
  Total Cell Count: 165 and 282
[2]
  Population Apoptotic (%): 13.33% and 12.2%
  Population Fragmented Nuclei (%): 17.67% and 9.62%
  Population Healthy Nuclei (%): 66.43% and 74.62%
  Population Hoechst High Intensity Objects (%): 0%
  Population Membrane Permeable-Phenotype (%): 6.91% and 2.06%
  Population Mitochondria Different-Phenotype (%): 25% and 13.4%
  Population Mitotic Cells (%): 86.67% and 87.8%
  Population Normal (%): 100%
  Population Pyknosed Nuclei (%): 15.9% and 15.77%
  Population Tubulin-Different-Phenotype (%): 35.64% and 40.21%
  Total Cell Count: 283 and 260
[3]
  Population Fragmented Nuclei (%): 14.1% and 7.45%
  Population Healthy Nuclei (%): 73.08% and 80.78%
  Population Hoechst High Intensity Objects (%): 0%
  Population Membrane Permeable-Phenotype (%): 0.88% and 1.46%
  Population Mitochondria Different-Phenotype (%): 5.26% and 11.65%
  Population Mitotic Cells (%): 90% and 63.33%
  Population Normal (%): 100%
  Population Pyknosed Nuclei (%): 12.82% and 11.76%
  Total Cell Count: 156 and 255
[4]
  Population Apoptotic (%): 7.41% and 9.09%
  Population Fragmented Nuclei (%): 24.25% and 15.79%
  Population Healthy Nuclei (%): 61.04% and 77.78%
  Population Hoechst High Intensity Objects (%): 0%
  Population Membrane Permeable-Phenotype (%): 1.79% and 2.26%
  Population Mitotic Cells (%): 92.59% and 90.91%
  Population Normal (%): 100%
  Population Pyknosed Nuclei (%): 14.71% and 6.43%
  Population Tubulin-Different-Phenotype (%): 40.18% and 33.08%
  Total Cell Count: 367 and 342
[5]
  Population Apoptotic (%): 23.08% and 33.33%
  Population Fragmented Nuclei (%): 5.03% and 4.44%
  Population Healthy Nuclei (%): 86.79% and 87.1%
  Population Hoechst High Intensity Objects (%): 0%
  Population Membrane Permeable-Phenotype (%): 2.9% and 4.63%
  Population Mitotic Cells (%): 76.92% and 66.67%
  Population Normal (%): 100%
  Population Pyknosed Nuclei (%): 8.18% and 8.47%
  Total Cell Count: 159 and 248
[6]
  Population Apoptotic (%): 30% and 29.41%
  Population Fragmented Nuclei (%): 21.53% and 21.32%
  Population Healthy Nuclei (%): 69.97% and 74.37%
  Population Hoechst High Intensity Objects (%): 0%
  Population Membrane Permeable-Phenotype (%): 1.21% and 0.68%
  Population Mitochondria Different-Phenotype (%): 8.91% and 1.71%
  Population Mitotic Cells (%): 70% and 70.59%
  Population Normal (%): 100%
  Population Pyknosed Nuclei (%): 8.5% and 4.31%
  Population Tubulin-Different-Phenotype (%): 29.55% and 33.11%
  Total Cell Count: 353 and 394

## CN(C)C(=O)Cn1cc(-c2ccc(-c3cncc4ccccc34)cc2)cn1
[1]
  Population Apoptotic (%): 47% and 32%
  Population Healthy Nuclei (%): 72% and 46%
  Population Hoechst High Intensity Objects (%): 0% and 5%
  Population Membrane Permeable-Phenotype (%): 0% and 5%
  Population Mitochondria Different-Phenotype (%): 5% and 2%
  Population Mitotic Cells (%): 52% and 67%
  Population Normal (%): 100% and 94%
  Population Pyknosed Nuclei (%): 16% and 20%
  Population Tubulin-Different-Phenotype (%): 31% and 54%
  Total Cell Count: 139 and 161
[2]
  Population Apoptotic (%): 33%
  Population Healthy Nuclei (%): 69% and 42%
  Population Hoechst High Intensity Objects (%): 4% and 9%
  Population Mitochondria Different-Phenotype (%): 12% and 5%
  Population Mitotic Cells (%): 66%
  Population Normal (%): 95% and 90%
  Population Pyknosed Nuclei (%): 16%
  Population Tubulin-Different-Phenotype (%): 52% and 81%
  Total Cell Count: 113 and 98
[3]
  Population Apoptotic (%): 47% and 48%
  Population Healthy Nuclei (%): 73% and 38%
  Population Hoechst High Intensity Objects (%): 5%
  Population Membrane Permeable-Phenotype (%): 0% and 7%
  Population Mitochondria Different-Phenotype (%): 3% and 5%
  Population Mitotic Cells (%): 52% and 51%
  Population Normal (%): 94%
  Population Pyknosed Nuclei (%): 14% and 20%
  Population Tubulin-Different-Phenotype (%): 37% and 61%
  Total Cell Count: 137 and 156
[4]
  Population Apoptotic (%): 50% and 41%
  Population Fragmented Nuclei (%): 20% and 41%
  Population Healthy Nuclei (%): 62% and 43%
  Population Hoechst High Intensity Objects (%): 8% and 5%
  Population Membrane Permeable-Phenotype (%): 0% and 11%
  Population Mitochondria Different-Phenotype (%): 12% and 8%
  Population Mitotic Cells (%): 50% and 58%
  Population Normal (%): 91% and 94%
  Population Pyknosed Nuclei (%): 17% and 15%
  Population Tubulin-Different-Phenotype (%): 59% and 85%
  Total Cell Count: 113 and 85
[5]
  Population Apoptotic (%): 76% and 44%
  Population Fragmented Nuclei (%): 21% and 36%
  Population Healthy Nuclei (%): 65% and 40%
  Population Hoechst High Intensity Objects (%): 6% and 7%
  Population Membrane Permeable-Phenotype (%): 3% and 5%
  Population Mitochondria Different-Phenotype (%): 8% and 7%
  Population Mitotic Cells (%): 23% and 55%
  Population Normal (%): 93% and 92%
  Population Pyknosed Nuclei (%): 12% and 22%
  Population Tubulin-Different-Phenotype (%): 57% and 77%
  Total Cell Count: 144 and 141
[6]
  Population Fragmented Nuclei (%): 24% and 47%
  Population Healthy Nuclei (%): 54% and 44%
  Population Hoechst High Intensity Objects (%): 9% and 0%
  Population Membrane Permeable-Phenotype (%): 0% and 8%
  Population Mitochondria Different-Phenotype (%): 20% and 13%
  Population Normal (%): 90% and 99%
  Population Pyknosed Nuclei (%): 20% and 7%
  Population Tubulin-Different-Phenotype (%): 55% and 73%
  Total Cell Count: 117 and 102
